According to ChEMBL document CHEMBL1132360, “N-Substituted (2,3-dihydro-1,4-benzodioxin-2-yl)methylamine derivatives as D(2) antagonists/5-HT(1A) partial agonists with potential as atypical antipsychotic agents” (J Med Chem, 1999):
pKi: −log10 of the molar value.

How the values were obtained:
[1] = biological target: T1, 5-hydroxytryptamine receptor 1A (Homo sapiens, UniProt P08908); assay: The compound was tested for binding affinity against 5-hydroxytryptamine 1A receptor receptor
T1 sequence (P08908 whole entry): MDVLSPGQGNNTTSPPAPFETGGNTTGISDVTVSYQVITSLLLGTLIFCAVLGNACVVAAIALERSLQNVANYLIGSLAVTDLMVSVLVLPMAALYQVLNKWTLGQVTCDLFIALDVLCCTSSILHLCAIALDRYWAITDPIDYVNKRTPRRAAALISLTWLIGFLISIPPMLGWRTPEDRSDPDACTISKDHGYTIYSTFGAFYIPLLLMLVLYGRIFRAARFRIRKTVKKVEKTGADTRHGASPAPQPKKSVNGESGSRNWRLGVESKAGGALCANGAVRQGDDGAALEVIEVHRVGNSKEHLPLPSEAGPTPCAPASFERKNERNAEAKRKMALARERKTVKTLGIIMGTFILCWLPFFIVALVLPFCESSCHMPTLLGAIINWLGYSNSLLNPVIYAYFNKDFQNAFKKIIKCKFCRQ

[2] = biological target: 5-hydroxytryptamine receptor 2A (Rattus norvegicus, UniProt P14842); assay: The compound was tested for binding affinity against 5-hydroxytryptamine 2A receptor
[3] = biological target: Serotonin 4 (5-HT4) receptor (Sus scrofa, UniProt Q6Q253); assay: The compound was tested for binding affinity against 5-hydroxytryptamine 4 receptor
[4] = biological target: 5-hydroxytryptamine receptor 6 (Rattus norvegicus, UniProt P31388); assay: The compound was tested for binding affinity against 5-hydroxytryptamine 6 receptor
[5] = biological target: T2, Adrenergic receptor alpha-1 (Homo sapiens, UniProt P35348+P25100+P35368); assay: The compound was tested for binding affinity against human Alpha-1 adrenergic receptor; type: protein assay
T2 sequence (P35348 whole entry): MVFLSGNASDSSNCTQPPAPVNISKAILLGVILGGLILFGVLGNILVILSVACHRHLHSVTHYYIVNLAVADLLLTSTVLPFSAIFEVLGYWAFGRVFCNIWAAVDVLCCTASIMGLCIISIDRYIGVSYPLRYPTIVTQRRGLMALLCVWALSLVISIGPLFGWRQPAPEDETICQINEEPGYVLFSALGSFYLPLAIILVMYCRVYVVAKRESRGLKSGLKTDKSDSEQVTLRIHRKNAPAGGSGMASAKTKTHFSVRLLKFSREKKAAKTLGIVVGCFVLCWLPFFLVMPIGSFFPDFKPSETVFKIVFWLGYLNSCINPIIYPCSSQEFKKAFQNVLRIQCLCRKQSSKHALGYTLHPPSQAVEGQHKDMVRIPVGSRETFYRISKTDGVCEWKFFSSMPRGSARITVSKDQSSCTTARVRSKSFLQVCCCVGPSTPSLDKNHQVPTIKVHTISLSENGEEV
T2 sequence (P25100 whole entry): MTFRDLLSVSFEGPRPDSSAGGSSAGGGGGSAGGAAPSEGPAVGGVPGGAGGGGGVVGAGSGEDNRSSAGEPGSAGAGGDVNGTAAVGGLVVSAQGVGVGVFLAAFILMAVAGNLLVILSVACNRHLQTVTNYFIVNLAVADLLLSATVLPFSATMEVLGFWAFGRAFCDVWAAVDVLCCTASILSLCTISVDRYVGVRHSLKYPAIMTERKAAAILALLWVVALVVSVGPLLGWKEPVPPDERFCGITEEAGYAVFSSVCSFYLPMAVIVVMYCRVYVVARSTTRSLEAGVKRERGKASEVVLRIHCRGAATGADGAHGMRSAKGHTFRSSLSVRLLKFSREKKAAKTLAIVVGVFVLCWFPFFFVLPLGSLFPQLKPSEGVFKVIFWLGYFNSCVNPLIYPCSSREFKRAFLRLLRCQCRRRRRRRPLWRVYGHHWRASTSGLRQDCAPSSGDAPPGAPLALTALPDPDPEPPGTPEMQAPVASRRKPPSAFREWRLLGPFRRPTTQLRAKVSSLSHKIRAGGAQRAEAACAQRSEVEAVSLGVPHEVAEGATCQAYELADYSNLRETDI
T2 sequence (P35368 whole entry): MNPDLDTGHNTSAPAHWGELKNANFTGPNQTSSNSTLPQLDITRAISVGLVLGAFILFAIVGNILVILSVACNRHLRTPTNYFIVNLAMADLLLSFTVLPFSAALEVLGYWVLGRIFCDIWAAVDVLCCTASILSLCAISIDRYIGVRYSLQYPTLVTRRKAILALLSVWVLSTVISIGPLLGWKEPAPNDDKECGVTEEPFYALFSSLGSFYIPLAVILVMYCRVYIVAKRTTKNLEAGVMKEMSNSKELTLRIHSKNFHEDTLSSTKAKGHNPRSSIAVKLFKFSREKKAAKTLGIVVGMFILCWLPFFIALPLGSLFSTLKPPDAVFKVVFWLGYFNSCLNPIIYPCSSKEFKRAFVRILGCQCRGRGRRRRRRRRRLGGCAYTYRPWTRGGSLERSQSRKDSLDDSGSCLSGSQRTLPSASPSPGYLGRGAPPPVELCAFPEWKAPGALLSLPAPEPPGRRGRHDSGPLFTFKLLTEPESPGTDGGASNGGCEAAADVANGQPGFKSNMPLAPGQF
Method in brief: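 Postmortem human cortex membranes, stored at −80 °C, assayed in 50 mM Tris-HCl pH 7.6. Incubated with 0.1 nM [3H]prazosin for 30 min at 30 °C, test agent at 10^-6 M or 10 concentrations; 5 μM phentolamine for nonspecific binding. IC50 by curve fitting, converted to Ki (Cheng–Prusoff).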

D(2) dopamine receptor = D(2) dopamine receptor (Homo sapiens, UniProt P14416); assay: The compound was tested for binding affinity against human Dopamine receptor D2L
D(1A) dopamine receptor = D(1A) dopamine receptor (Homo sapiens, UniProt P21728); assay: The compound was tested for binding affinity against human Dopamine receptor D1
D(1B) dopamine receptor = D(1B) dopamine receptor (Homo sapiens, UniProt P21918); assay: The compound was tested for binding affinity against human Dopamine receptor D5
Histamine H1 receptor = Histamine H1 receptor (Rattus norvegicus, UniProt P31390); assay: The compound was tested for binding affinity against H1 receptor
[6] = biological target: 5-hydroxytryptamine receptor 1B (Sus scrofa, UniProt P79399); assay: The compound was tested for binding affinity against 5-hydroxytryptamine 1B receptor
Method in brief: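 Pig caudate membranes washed at 37 °C to remove endogenous 5-HT, in 50 mM Tris-HCl pH 7.7. Incubated 45 min at 25 °C with 4 nM [3H]sumatriptan plus CaCl2, pargyline and ascorbate, test agent at 10^-6 M; 10 μM 5-HT for nonspecific binding. Filtration, scintillation counting; percent displacement of specific binding.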

Chain of D(1B) dopamine receptor (P21918 whole entry): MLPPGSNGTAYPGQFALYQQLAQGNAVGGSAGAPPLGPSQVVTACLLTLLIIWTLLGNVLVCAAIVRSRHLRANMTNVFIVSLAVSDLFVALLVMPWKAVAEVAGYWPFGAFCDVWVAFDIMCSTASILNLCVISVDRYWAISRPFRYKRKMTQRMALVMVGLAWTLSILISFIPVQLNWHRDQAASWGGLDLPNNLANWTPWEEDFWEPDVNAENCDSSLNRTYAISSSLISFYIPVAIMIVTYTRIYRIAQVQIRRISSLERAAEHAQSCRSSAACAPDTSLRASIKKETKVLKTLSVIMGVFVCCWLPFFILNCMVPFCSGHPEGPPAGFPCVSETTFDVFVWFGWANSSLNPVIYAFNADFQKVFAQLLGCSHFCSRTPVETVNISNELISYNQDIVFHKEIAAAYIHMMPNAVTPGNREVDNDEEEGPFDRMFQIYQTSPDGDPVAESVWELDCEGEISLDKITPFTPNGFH
Chain of 5-hydroxytryptamine receptor 2A (P14842 whole entry): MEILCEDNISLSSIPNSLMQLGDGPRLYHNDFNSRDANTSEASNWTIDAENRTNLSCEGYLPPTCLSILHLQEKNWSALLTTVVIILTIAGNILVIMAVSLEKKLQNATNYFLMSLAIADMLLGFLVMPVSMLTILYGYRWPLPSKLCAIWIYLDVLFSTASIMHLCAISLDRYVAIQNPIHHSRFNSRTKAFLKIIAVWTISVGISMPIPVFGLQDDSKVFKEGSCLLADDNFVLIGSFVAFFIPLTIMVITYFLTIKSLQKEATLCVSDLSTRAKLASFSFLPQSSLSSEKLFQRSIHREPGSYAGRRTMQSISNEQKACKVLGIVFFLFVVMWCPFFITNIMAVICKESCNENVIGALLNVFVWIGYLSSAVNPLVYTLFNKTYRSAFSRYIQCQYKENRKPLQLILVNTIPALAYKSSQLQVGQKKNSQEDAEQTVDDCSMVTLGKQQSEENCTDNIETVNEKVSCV
Chain of D(1A) dopamine receptor (P21728 whole entry): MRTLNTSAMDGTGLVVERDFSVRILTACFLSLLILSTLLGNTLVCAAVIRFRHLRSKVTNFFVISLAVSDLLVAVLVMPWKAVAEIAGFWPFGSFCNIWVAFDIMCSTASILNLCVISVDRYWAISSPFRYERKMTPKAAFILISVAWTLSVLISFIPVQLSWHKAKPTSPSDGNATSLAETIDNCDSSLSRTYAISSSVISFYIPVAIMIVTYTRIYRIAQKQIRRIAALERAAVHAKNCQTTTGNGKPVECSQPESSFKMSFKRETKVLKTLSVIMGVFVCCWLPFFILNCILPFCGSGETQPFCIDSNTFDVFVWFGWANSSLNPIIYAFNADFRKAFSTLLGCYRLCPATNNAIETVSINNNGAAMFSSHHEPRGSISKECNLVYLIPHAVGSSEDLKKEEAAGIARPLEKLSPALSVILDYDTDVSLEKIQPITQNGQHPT
Chain of Serotonin 4 (5-HT4) receptor (Q6Q253 whole entry): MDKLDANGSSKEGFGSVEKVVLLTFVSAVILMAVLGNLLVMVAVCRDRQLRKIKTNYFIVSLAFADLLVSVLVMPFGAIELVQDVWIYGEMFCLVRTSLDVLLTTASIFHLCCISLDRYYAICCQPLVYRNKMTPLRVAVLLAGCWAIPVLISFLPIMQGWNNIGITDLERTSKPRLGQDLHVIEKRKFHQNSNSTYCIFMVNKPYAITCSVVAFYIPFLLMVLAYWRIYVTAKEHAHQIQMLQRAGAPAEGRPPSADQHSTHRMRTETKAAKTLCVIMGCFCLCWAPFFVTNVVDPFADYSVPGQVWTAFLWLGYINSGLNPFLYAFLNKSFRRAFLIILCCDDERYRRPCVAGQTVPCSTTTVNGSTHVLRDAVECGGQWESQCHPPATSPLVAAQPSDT
Chain of 5-hydroxytryptamine receptor 6 (P31388 whole entry): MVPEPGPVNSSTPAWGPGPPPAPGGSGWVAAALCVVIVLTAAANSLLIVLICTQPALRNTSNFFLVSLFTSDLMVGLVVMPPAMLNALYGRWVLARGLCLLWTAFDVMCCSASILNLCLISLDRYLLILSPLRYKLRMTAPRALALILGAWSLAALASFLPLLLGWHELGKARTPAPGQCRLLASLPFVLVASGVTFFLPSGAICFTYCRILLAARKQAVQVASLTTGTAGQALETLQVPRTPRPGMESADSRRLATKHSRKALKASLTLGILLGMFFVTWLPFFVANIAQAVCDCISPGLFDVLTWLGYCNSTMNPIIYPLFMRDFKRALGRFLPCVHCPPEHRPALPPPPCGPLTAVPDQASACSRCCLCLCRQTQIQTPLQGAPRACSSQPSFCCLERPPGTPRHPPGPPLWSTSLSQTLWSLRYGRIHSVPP
Chain of Histamine H1 receptor (P31390 whole entry): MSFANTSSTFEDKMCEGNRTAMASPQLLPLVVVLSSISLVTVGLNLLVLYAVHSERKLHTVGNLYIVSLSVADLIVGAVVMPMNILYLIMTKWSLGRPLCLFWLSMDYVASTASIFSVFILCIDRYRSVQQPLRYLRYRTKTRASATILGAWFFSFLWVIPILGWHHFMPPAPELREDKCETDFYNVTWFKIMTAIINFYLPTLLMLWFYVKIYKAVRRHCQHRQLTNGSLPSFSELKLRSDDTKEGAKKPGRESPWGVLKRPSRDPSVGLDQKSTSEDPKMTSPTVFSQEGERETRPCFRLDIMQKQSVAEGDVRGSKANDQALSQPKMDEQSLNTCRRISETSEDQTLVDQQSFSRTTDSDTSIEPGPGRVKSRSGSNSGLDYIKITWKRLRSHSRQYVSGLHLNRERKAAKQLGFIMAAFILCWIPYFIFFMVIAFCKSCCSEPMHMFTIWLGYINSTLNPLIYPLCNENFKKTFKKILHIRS
Chain of 5-hydroxytryptamine receptor 1B (P79399 whole entry): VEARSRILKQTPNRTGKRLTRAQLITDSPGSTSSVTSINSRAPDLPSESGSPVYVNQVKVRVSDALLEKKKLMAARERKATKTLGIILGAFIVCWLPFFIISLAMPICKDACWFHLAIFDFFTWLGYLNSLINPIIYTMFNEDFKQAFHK
Chain of D(2) dopamine receptor (P14416 whole entry): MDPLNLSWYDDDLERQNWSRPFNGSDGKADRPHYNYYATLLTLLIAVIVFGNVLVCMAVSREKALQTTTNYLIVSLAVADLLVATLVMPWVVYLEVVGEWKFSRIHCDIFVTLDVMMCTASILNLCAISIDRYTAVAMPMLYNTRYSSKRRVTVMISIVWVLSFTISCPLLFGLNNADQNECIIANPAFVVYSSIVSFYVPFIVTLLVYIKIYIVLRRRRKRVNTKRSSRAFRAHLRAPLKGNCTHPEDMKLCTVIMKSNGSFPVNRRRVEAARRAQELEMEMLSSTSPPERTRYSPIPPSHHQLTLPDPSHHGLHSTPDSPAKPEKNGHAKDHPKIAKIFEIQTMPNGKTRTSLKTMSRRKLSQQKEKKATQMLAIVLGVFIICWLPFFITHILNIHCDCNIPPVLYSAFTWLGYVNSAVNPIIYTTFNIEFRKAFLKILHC

Work on COc1ccccc1N1CCC(CNCC2COc3ccc(Cl)cc3O2)CC1 (stereo not given) yielded a pKi [1] of 8.44, a pKi [2] of under 6.30 and a pKi [3] of under 6.00. The pKi [4] was under 6.30, the Ki [5] was 181 nM and the pKi (D(2) dopamine receptor) was 7.88. The pKi (D(1A) dopamine receptor) was under 6.00, the pKi (D(1B) dopamine receptor) was under 6.00 and the pKi (Histamine H1 receptor) was under 6.00. It also gave a pKi [6] of under 6.00.
